Reference: the RNAGym collection of RNA variant scans (doi:10.1126/science.aae0568)
Fewer inactive variants are shown than the library holds.

B1: tRNA (parent)
chain: GUUCCGUUGGCGUAAUGGUAACGCGUCUCCCUCCUAAGGAGAAGACUGCGGGUUCGAGUCCCGUACGGAACG

Variants of: B1
Experiment: yeast fitness relative to wild type (ratio to wild type); higher = fitter; tRNA-Arg(CCU), competitive growth, 37 C, YPD
Summary of the method: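 Variants of the tRNA-Arg(CCU) gene, chemically synthesised with a 3% per-site mutation rate at 69 sites, were placed at the native genomic locus in Saccharomyces cerevisiae. The pooled strains were competed in YPD at 37°C for 24 hours in six parallel replicates. Gene amplicons from the start population and from each end population were read by 100-nucleotide paired-end sequencing. Darwinian fitness relative to wild type came from changes in genotype frequencies; genotypes needed ≥ 100 starting reads, and estimates < 0.5 were set to 0.5.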

Variant	yeast fitness
U7G G51C	0.644
U8A A43C A65U	≤ 0.5
U7G A45G A65C C66A	1.03
U7G U47A C61A	0.781
U7G G10C A43U C55U	≤ 0.5
U8A C22U A36G A40C U47A	≤ 0.5
U8A C30G C46A G63A G67A	≤ 0.5
U7G G67A	0.826
U7G C34G A36C	0.525
U7G C27G U32C A36G	≤ 0.5
U8A C29U G51C C55U	0.526
U8A A15U C27G A36G	0.569
U8A A21U C55A	≤ 0.5
U8A A40U A43U A65C	≤ 0.5
U8A C24U	0.834
U7G G9A C30G G51C	≤ 0.5
U8A A40G U64C	0.623
U7G A40C U47A	≤ 0.5
U7G C11G U32A U53G	≤ 0.5
U7G U32G	0.569
U7G U32C	0.992

Variant	yeast fitness
U7G C30U G38A	0.591
U7G C30U	0.895
U7G C30G	0.509
U7G C30A	0.721
U7G A57G C60U	0.62
U7G G23C C24A C30G A36U C61U A65U	≤ 0.5
U7G G39C A70U	0.553
U8A C11A C24A C29A C34U C61G	≤ 0.5
U8A C22U	0.634
U7G U16C C30A	≤ 0.5
U8A C22U U35C	≤ 0.5
U7G C29G G52C A57U	≤ 0.5
U7G A43U C46A	0.603
U7G C22G G50A G67A	≤ 0.5
U7G C66U	0.893
U7G C66A	0.573
U7G U26C A43G C49U	≤ 0.5
U8A A14C C31A G41C C49A G56A G67C	≤ 0.5
U7G A45U	0.852
U7G A37U C46G	≤ 0.5
U7G C22G A43U U47A G51A	0.664

Variant	yeast fitness
U8A A21G C24A C30A A45U C49A	0.765
U8A C24A U28C G68U	0.531
U8A A21G C24A C30A A45U C49A A65U	≤ 0.5
U7G G41C G58C U59C	≤ 0.5
U7G G25C A40U	0.556
U8A A21U C27G C30A	≤ 0.5
U8A C11G A65G	0.857
U7G G10C C29A C55U A69U	0.534
U7G G50C G67C	≤ 0.5
U8A A14G C24G A45C U64A	≤ 0.5
U7G G63A	0.888
U7G G23U C27G U28G C60A	≤ 0.5
U8A A14G A20U G63C C66G	≤ 0.5
U8A A37G A43G U59A	0.582
U7G G9A C31G A36G C62U	≤ 0.5
U8A C24A U28A G58A	0.584
U8A A42U U59A	≤ 0.5
U8A A14C C31A G41C G63U U64A	0.776
U8A A36C C62A	≤ 0.5
U7G C27G U28G G67A	0.547
U7G U26G C33G U59A U64C	0.502

Variant	yeast fitness
U7G C11G C34U A36G G41A A65G	≤ 0.5
U8A A65G	0.855
U8A A65U	0.708
U8A A65C	0.837
U8A A15U	0.587
U8A A15C	0.631
U8A A15G	0.665
U8A C11U G25A C33A A40U A69U	≤ 0.5
U7G C27G U32C U35C A36G U53A G56A	≤ 0.5
U8A C22G G25A C27A C33U A57C G68C	≤ 0.5
U7G C49U A57U	≤ 0.5
U8A A14G C24G G56A	≤ 0.5
U8A C27U A42G C62G G68A	≤ 0.5
U7G C34G	0.649
U7G C34U	0.588
U8A A20U G56A G67A	≤ 0.5
U7G C29U C31U G38C A70G	≤ 0.5
U8A A36G G44A	0.527
U7G C11G	0.692
U7G C11U	0.807
U8A A36U G39A C66U	≤ 0.5
